Experimental data reported in ChEMBL document CHEMBL4732101, “Novel quinolone-based potent and selective HDAC6 inhibitors: Synthesis, molecular modeling studies and biological investigation” (Eur J Med Chem, 2021).
The source made the active and inactive calls. The calls are words filed in the database; no cut-off is given here.

Legend:
[1] = system: NIH3T3; assay: Cytotoxicity against mouse NIH/3T3 cells assessed as reduction in cell viability after 24 hrs by neutral red uptake assay; assay type: cell-based; details: NIH3T3, 24 h
Outline: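 NIH3T3 fibroblasts seeded at 5 x 10^4 per well and cultured 24 h at 37 °C, 5% CO2. DMSO-solubilized samples added at 8 to 160 µM for 24 h; medium as negative control. Neutral Red medium applied 3 h, dye desorbed in acetic acid/ethanol, absorbance read at 540 nm. Three experiments, six replicates per concentration; viability normalized to % control.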

[2] = Mutagenicity in Salmonella typhimurium TA98 at 5 to 230 uM measured after 90 mins in presence of rat liver S9 fraction by Ames test; assay type: toxicity, subcellular; details: salmonella enterica subsp. enterica serovar typhimurium, s9, 1.5 h, dose 5-230 µM
[3] = Mutagenicity in Salmonella typhimurium TA100 at 5 to 230 uM measured after 90 mins in presence of rat liver S9 fraction by Ames test; assay type: toxicity, subcellular; details: salmonella enterica subsp. enterica serovar typhimurium, s9, 1.5 h, dose 5-230 µM
[4] = Mutagenicity in Salmonella typhimurium TA98 at 5 to 230 uM measured after 90 mins in absence of rat liver S9 fraction by Ames test; assay type: toxicity; details: salmonella enterica subsp. enterica serovar typhimurium, 1.5 h, dose 5-230 µM
[5] = Mutagenicity in Salmonella typhimurium TA100 at 5 to 230 uM measured after 90 mins in absence of rat liver S9 fraction by Ames test; assay type: toxicity; details: salmonella enterica subsp. enterica serovar typhimurium, s9, 1.5 h, dose 5-230 µM
[6] = Solubility of compound in pH 3 buffer at 250 uM measured after 24 hrs by HPLC/UV/DAD method; assay type: physicochemical; details: pH 3, 24 h
Outline: (§1)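 10 mM DMSO stock diluted to 250 µM (2.5% DMSO) in 50 mM acetic acid, pH 3.0, and shaken 24 h at 25 °C. For solubility, samples filtered, diluted 1:2, quantified by HPLC-UV at 254 nm against a standard. For stability, percent remaining taken as the 24 h peak area over the T0 peak area. Triplicate analyses averaged.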

[7] = Stability of compound in pH 3 buffer assessed as parent compound remaining at 250 uM measured after 24 hrs by HPLC/UV/DAD method; assay type: physicochemical; details: read-out: Stabilty; outline: as §1
[8] = biological target: T1, Protein deacetylase HDAC6 (Homo sapiens, UniProt Q9UBN7); assay: Inhibition of recombinant human full length N-terminal GST-tagged HDAC6 expressed in baculovirus infected Sf9 cells using Z-(Ac)Lys-AMC as substrate measured after 90 mins by fluorescence assay
T1 sequence (Q9UBN7 whole entry): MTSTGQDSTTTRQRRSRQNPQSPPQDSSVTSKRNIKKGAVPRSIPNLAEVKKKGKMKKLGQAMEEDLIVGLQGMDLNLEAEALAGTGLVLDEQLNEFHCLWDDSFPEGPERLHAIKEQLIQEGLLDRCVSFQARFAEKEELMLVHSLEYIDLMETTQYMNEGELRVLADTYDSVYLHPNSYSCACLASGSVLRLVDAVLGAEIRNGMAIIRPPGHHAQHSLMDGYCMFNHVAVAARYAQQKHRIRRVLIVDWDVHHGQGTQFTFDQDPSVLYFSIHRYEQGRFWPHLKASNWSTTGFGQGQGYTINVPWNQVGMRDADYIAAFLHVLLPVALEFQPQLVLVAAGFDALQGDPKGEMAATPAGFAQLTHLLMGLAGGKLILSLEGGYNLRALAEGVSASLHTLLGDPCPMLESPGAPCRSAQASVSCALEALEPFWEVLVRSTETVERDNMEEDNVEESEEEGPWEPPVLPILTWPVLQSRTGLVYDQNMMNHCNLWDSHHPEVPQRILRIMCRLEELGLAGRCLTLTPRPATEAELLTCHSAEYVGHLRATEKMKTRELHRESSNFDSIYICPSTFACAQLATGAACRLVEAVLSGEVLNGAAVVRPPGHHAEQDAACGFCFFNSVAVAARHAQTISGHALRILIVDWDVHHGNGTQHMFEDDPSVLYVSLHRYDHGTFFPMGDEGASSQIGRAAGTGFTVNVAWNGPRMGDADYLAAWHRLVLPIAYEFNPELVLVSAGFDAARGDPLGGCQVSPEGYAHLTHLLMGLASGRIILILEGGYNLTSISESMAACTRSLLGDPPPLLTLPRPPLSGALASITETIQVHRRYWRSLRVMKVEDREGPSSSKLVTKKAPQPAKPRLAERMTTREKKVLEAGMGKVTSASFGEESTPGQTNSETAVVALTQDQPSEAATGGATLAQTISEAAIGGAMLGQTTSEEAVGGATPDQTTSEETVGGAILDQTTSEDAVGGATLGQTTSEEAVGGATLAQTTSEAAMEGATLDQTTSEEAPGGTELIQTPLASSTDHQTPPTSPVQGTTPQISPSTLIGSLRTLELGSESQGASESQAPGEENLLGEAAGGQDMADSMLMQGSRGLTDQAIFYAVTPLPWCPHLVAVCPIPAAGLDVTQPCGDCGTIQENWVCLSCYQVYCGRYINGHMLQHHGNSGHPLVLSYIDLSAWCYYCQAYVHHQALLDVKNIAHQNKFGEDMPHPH

[9] = biological target: Histone deacetylase 1 (Homo sapiens, UniProt Q13547); assay: Inhibition of recombinant human C-terminal FLAG/His-tagged HDAC1 (1 to 482 residues) expressed in Sf9 insect cells using Z-(Ac)Lys-AMC as substrate measured after 90 mins by fluorescence assay
Outline: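 Incubated with inhibitor in DMSO and fluorogenic substrate Z-(Ac)Lys-AMC (126 µM, as added) for 90 min at 37 °C. Stopped with trichostatin A plus trypsin for 30 min at 37 °C; fluorescence read at ex 390/em 460 nm.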

[10] = biological target: T2, Protein deacetylase HDAC6 (Homo sapiens) (UniProt Q9UBN7); assay: Inhibition of HDAC6 in human HCT-116 cells assessed as increase in Hsp90(AcLys294) acetylation at 10 uM measured after 12 to 24 hrs by Western blot analysis; assay type: cell-based; details: time 12-24 hrs
T2 sequence (whole entry): T1 sequence (Q9UBN7 whole entry)
Outline: (§2)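 HCT-116 or U937 cells treated at 10 µM for 12 and 24 h. […] Western blot used 40 µg total protein or 5 µg acid-extracted histone. Blots probed for cleaved PARP, acetylated tubulin, H3K9/14ac and Hsp90(AcLys294), normalized to GAPDH or H4. Compared with control cells by one-way ANOVA and Dunnett's test.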

[11] = system: HCT-116; assay: Cytotoxicity against human HCT-116 cells assessed as reduction in cell proliferation at 25 uM measured after 48 hrs by MTT assay relative to control; assay type: functional; set-up: scale not given: the % may be the effect or the level left; details: time 12 hrs, in the assay text read “after 12 hrs” for “after 48 hrs”
Outline: (§3)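 HCT-116 cells grown in DMEM with 10% FBS, 2 mM L-glutamine and antibiotics. 2.5×10^4 cells/well treated in triplicate at 50, 25, 10, 5 and 1 µM for 12, 24 or 48 h. Then MTT 0.5 mg/ml for 3 h, supernatant removed, formazan dissolved in isopropanol, absorbance read at 570 nm. IC50 derived from the concentration series.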

[12] = system: HCT-116; assay: Cytotoxicity against human HCT-116 cells assessed as reduction in cell proliferation at 10 uM measured after 24 hrs by MTT assay relative to control; assay type: functional; set-up: scale not given: the % may be the effect or the level left; outline: as §3
[13] = system: HCT-116; assay: Cytotoxicity against human HCT-116 cells assessed as reduction in cell viability measured after 24 hrs by MTT assay; assay type: functional, cell-based; details: HCT-116, 24 h; outline: as §3
[14] = system: U-937; assay: Cytotoxicity against human U-937 cells assessed as reduction in cell viability measured after 48 hrs by MTT assay; assay type: functional, cell-based; details: U-937, 48 h
Outline: (§4)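 U937 cells grown in RPMI-1640 with 10% FBS, 2 mM L-glutamine and penicillin-streptomycin. 2.5×10^4 cells/well treated in triplicate at 50, 25, 10, 5 and 1 µM for 12, 24 or 48 h. MTT 0.5 mg/ml added for 3 h, plate centrifuged 5 min at 1200 rpm, crystals dissolved in isopropanol, A570 read. IC50 derived from the concentration series.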

[15] = system: U-937; assay: Induction of apoptosis in human U-937 cells assessed as increase in PARP cleavage at 10 uM measured after 24 hrs by Western blot analysis; assay type: functional, cell-based; outline: as §2
[16] = system: HCT-116; assay: Cytotoxicity against human HCT-116 cells assessed as reduction in cell viability measured after 12 hrs by MTT assay; assay type: functional, cell-based; details: HCT-116, 12 h; outline: as §3
[17] = system: HCT-116; assay: Cytotoxicity against human HCT-116 cells assessed as reduction in cell proliferation at 10 uM measured after 48 hrs by MTT assay relative to control; assay type: functional; set-up: scale not given: the % may be the effect or the level left; outline: as §3
[18] = biological target: T2, Protein deacetylase HDAC6 (Homo sapiens); assay: Inhibition of HDAC6 in human HCT-116 cells assessed as increase in alpha-tubulin acetylation at 10 uM measured after 12 to 24 hrs by Western blot analysis relative to control; assay type: cell-based; details: time 12-24 hrs; outline: as §2
[19] = biological target: T2, Protein deacetylase HDAC6 (Homo sapiens); assay: Inhibition of HDAC6 in human U-937 cells assessed as increase in alpha-tubulin acetylation at 10 uM measured after 12 to 24 hrs by Western blot analysis relative to control; assay type: cell-based; details: time 12-24 hrs; outline: as §2
[20] = system: HCT-116; assay: Induction of apoptosis in human HCT-116 cells assessed as increase in PARP cleavage at 10 uM measured after 24 hrs by Western blot analysis; assay type: functional, cell-based; outline: as §2
[21] = biological target: T3, Histone deacetylase 8 (Homo sapiens, UniProt Q9BY41); assay: Inhibition of recombinant human HDAC8 using Fluor-de-Lys as substrate measured after 1 hr by fluorescence assay
T3 sequence (Q9BY41 whole entry): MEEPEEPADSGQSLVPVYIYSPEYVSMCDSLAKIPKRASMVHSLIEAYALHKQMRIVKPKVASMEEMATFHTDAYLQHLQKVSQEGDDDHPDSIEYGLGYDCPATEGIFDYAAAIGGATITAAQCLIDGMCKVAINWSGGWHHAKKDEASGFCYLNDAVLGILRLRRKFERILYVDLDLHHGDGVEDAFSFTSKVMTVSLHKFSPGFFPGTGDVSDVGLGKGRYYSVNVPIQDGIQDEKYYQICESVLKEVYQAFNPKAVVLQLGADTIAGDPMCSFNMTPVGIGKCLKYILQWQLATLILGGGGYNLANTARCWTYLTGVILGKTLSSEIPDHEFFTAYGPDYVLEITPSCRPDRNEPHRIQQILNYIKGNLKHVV

[22] = system: U-937; assay: Cytotoxicity against human U-937 cells assessed as reduction in cell proliferation at 50 uM measured after 48 hrs by MTT assay relative to control; assay type: functional; set-up: scale not given: the % may be the effect or the level left; outline: as §4
[23] = system: HCT-116; assay: Cytotoxicity against human HCT-116 cells assessed as reduction in cell viability measured after 48 hrs by MTT assay; assay type: functional, cell-based; details: HCT-116, 48 h; outline: as §3
[24] = Inhibition of HDAC1/2/3/8 in human HCT-116 cells assessed as increase in H3K9/14 acetylation at 10 uM measured after 12 to 24 hrs by Western blot analysis relative to control; assay type: cell-based; details: hct-116, 10 µM, time 12-24 hrs; outline: as §2
[25] = biological target: T2, Protein deacetylase HDAC6 (Homo sapiens); assay: Inhibition of HDAC6 in human U-937 cells assessed as increase in Hsp90(AcLys294) acetylation at 10 uM measured after 12 to 24 hrs by Western blot analysis; assay type: cell-based; details: time 12-24 hrs; outline: as §2
[26] = Inhibition of HDAC1/2/3/8 in human U-937 cells assessed as increase in H3K9/14 acetylation at 10 uM measured after 12 to 24 hrs by Western blot analysis; assay type: cell-based; details: u-937, 10 µM, time 12-24 hrs; outline: as §2
[27] = Cytotoxicity against human PBMC cells assessed as reduction in cell viability at 45 uM measured after 24 to 48 hrs by GUAVA easyCyte cytometric method; assay type: cell-based; details: time 24-48 hrs
Outline: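 PBMCs seeded at 1.5 x10^6/mL in complete medium and exposed to 15, 45 or 90 µM test compound, or DMSO vehicle, for 24 h and 48 h. Percentage of viable cells determined by flow cytometry with ViaCount reagent.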

Sequence of Histone deacetylase 1 (Q13547 whole entry, the tested form may be a part): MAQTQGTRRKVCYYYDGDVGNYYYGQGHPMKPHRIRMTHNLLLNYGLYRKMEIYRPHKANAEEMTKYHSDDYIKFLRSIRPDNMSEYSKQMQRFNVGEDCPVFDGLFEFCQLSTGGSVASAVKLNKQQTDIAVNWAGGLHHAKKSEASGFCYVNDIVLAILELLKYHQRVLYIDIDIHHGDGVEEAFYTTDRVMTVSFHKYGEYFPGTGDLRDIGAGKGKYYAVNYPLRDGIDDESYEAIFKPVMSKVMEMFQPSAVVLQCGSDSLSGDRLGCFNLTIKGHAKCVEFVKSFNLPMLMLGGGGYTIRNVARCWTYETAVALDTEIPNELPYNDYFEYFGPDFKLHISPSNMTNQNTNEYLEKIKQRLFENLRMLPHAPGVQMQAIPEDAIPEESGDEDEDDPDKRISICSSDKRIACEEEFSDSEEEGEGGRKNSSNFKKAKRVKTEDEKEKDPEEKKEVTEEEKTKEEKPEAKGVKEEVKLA

COc1c(-c2ccccc2)c2ccccc2n(Cc2ccc(C(=O)NO)cc2)c1=O
IC50 [1]: 90 µM | Activity [2]: Non-Toxic | Activity [3]: Non-Toxic | Activity [4]: Non-Toxic | Activity [5]: Non-Toxic | solubility [6]: Soluble | remaining at 24 h, 250 µM [7]: > 95% | IC50 [8]: 0.0616 µM | IC50 [9]: 4.5 µM

CCN(CC)Cc1ccc(Cn2c(=O)c(OCc3ccc(C(=O)NO)cc3)c(-c3ccccc3)c3ccccc32)cc1
inhibition [10]: Active | Activity [11]: 80% | Activity [12]: 50% | IC50 [13]: 11.6 µM | IC50 [14]: 40.6 µM | Activity [15]: Active | IC50 [16]: 13.5 µM | Activity [17]: 90% | fold change (FC) [18]: > 9 | fold change (FC) [19]: > 9 | Activity [20]: Active | IC50 [21]: 0.55 µM | Kapp ([21]; human, 1 h): 0.36 µM | Activity [22]: 60% | IC50 [23]: 3.6 µM | fold change (FC) [24]: 2 | inhibition [25]: inactive | inhibition (INH) [26]: Active | Activity [27]: Toxic
